From ChEMBL document CHEMBL3745596, “Chlorophenoxy aminoalkyl derivatives as histamine H(3)R ligands and antiseizure agents” (Bioorg Med Chem, 2016)
The source made the active and inactive calls.

How the values were obtained:
Mus musculus [1] = assay: Neurotoxicity in CF1 albino mouse at 50 mg/kg, ip after 4 hrs by rotarod test; assay type: toxicity, organism-based; conditions: in vivo
Method in brief: (§1)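 Rotarod neurotoxicity in male albino CF-1 mice dosed ip with compound suspended in 0.5% methylcellulose. Animal placed on a 1 inch diameter knurled plastic rod rotating at 6 rpm. Neurotoxicity scored when the animal falls off three times within 1 min. Readout is number of animals toxic/number tested at the stated time after dosing. TD50 with 95% confidence interval from the quantitative study.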

Mus musculus [2] = assay: Neurotoxicity in CF1 albino mouse at 100 mg/kg, ip after 4 hrs by rotarod test; assay type: toxicity, organism-based; conditions: in vivo; method in brief: as §1
Mus musculus [3] = assay: Anticonvulsant activity in CF1 albino mouse assessed as protection against maximal electroshock-induced seizure at 100 mg/kg, ip after 4 hrs; assay type: functional, organism-based
Method in brief: (§2)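 Male CF-1 mice dosed ip as suspension in 0.5% methylcellulose. Corneal electrodes deliver 60 Hz alternating current, 50 mA for […], after a drop of 0.5% tetracaine HCl in 0.9% NaCl per eye. Protection means abolition of hindlimb tonic extension; scored as protected/tested, or ED50 with 95% confidence interval.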

Mus musculus [4] = assay: Anticonvulsant activity in CF1 albino mouse assessed as protection against maximal electroshock-induced seizure at 30 mg/kg, ip after 0.5 hrs; assay type: functional, organism-based; method in brief: as §2
Mus musculus [5] = assay: Neurotoxicity in CF1 albino mouse at 3 mg/kg, ip after 0.5 hrs by rotarod test; assay type: toxicity, organism-based; conditions: in vivo; method in brief: as §1
Mus musculus [6] = assay: Neurotoxicity in CF1 albino mouse at 30 mg/kg, ip after 4 hrs by rotarod test; assay type: toxicity, organism-based; conditions: in vivo; method in brief: as §1
Mus musculus [7] = assay: Anticonvulsant activity in CF1 albino mouse assessed as protection against maximal electroshock-induced seizure at 3 mg/kg, ip after 0.5 hrs; assay type: functional, organism-based; method in brief: as §2
Mus musculus [8] = assay: Anticonvulsant activity in CF1 albino mouse assessed as protection against 6 Hz-psychomotor-induced seizure at 50 mg/kg, ip after 2 hrs; assay type: functional, organism-based
Method in brief: (§3)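 Male CF-1 mice, ip suspension in 0.5% methylcellulose. Corneal stimulation 0.2 ms monopolar rectangular pulses at 6 Hz, 32 mA for 3 s via constant-current device; mice without minimal clonic phase seizure counted protected. Groups of four; read at 0.25, 0.5, 1, 2, 4 h; result as protected/tested.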

Mus musculus [9] = assay: Neurotoxicity in CF1 albino mouse at 10 mg/kg, ip after 0.5 hrs by rotarod test; assay type: toxicity, organism-based; conditions: in vivo
Method in brief: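 Rotarod neurotoxicity in male CF-1 mice dosed ip as 0.5% methylcellulose suspension: mouse placed on 1 inch knurled rod rotating at 6 rpm; toxicity when the animal falls off three times within 1 min, with other signs noted. Scored as toxic/tested at 0.5 h and 4 h.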

Mus musculus [10] = assay: Neurotoxicity in CF1 albino mouse at 30 mg/kg, ip after 0.5 hrs by rotarod test; assay type: toxicity, organism-based; conditions: in vivo; method in brief: as §1
Mus musculus [11] = assay: Anticonvulsant activity in CF1 albino mouse assessed as protection against subcutaneous pentetrazole-induced seizure at 30 mg/kg, ip after 4 hrs; assay type: functional, organism-based
Method in brief: (§4)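 Male CF-1 mice, ip in 0.5% methylcellulose; pentetrazole at CD97 (85 mg/kg) injected subcutaneously in a loose fold of neck skin. Observed 30 min; absence of even a threshold seizure (single clonic spasm lasting at least 5 s) counted as protection. Scored protected/tested, or ED50.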

Mus musculus [12] = assay: Neurotoxicity in CF1 albino mouse at 300 mg/kg, ip after 4 hrs by rotarod test; assay type: toxicity, organism-based; conditions: in vivo; method in brief: as §1
Histamine H3 receptor = Histamine H3 receptor (Homo sapiens, UniProt Q9Y5N1); assay: Displacement of [3H]-Nalpha-methylhistamine from human recombinant histamine H3 receptor expressed in HEK293 cells after 90 mins; assay type: cell-based
Chain of Histamine H3 receptor (Q9Y5N1 whole entry): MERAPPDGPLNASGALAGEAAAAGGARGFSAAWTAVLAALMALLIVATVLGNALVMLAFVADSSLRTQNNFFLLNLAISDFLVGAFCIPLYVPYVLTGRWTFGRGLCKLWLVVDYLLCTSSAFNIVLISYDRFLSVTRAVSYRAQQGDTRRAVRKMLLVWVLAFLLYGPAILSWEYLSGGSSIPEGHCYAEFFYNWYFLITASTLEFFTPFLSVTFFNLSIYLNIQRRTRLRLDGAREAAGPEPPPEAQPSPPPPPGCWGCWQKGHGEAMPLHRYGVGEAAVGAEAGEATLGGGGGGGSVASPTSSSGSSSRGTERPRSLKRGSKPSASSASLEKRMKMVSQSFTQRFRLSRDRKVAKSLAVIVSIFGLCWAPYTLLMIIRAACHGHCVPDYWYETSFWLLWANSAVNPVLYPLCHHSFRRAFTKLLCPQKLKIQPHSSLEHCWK

Mus musculus [13] = assay: Anticonvulsant activity in CF1 albino mouse assessed as protection against maximal electroshock-induced seizure at 10 mg/kg, ip after 0.5 hrs; assay type: functional, organism-based; method in brief: as §2
Mus musculus [14] = assay: Neurotoxicity in CF1 albino mouse assessed as unable to grasp rotarod and death at 100 mg/kg, ip after 0.5 hrs by rotarod test; assay type: toxicity, organism-based; conditions: in vivo
Method in brief: (§5)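 Male albino CF-1 mice dosed ip with compound suspended in 0.5% methylcellulose, then placed on a 1-inch knurled plastic rod turning at 6 rpm. A fall three times within 1 min counted as neurotoxicity. Observations were made at 0.5 h and 4 h after dosing. Result given as animals showing toxicity per animals tested, with the kind of toxicity recorded.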

Rattus norvegicus = assay: Anticonvulsant activity in Sprague-Dawley rat assessed as protection against maximal electroshock-induced seizure at 30 mg/kg, po; assay type: functional
Mus musculus [15] = assay: Neurotoxicity in CF1 albino mouse at 50 mg/kg, ip after 0.25 hrs by rotarod test; assay type: toxicity, organism-based; conditions: in vivo; method in brief: as §1
Mus musculus [16] = assay: Anticonvulsant activity in CF1 albino mouse assessed as protection against maximal electroshock-induced seizure at 100 mg/kg, ip after 0.5 hrs; assay type: functional, organism-based; method in brief: as §2
Mus musculus [17] = assay: Anticonvulsant activity in CF1 albino mouse assessed as protection against 6 Hz-psychomotor-induced seizure at 50 mg/kg, ip after 0.25 hrs; assay type: functional, organism-based; method in brief: as §3
Mus musculus [18] = assay: Anticonvulsant activity in CF1 albino mouse assessed as protection against 6 Hz-psychomotor-induced seizure at 50 mg/kg, ip after 4 hrs; assay type: functional, organism-based; method in brief: as §3
Mus musculus [19] = assay: Neurotoxicity in CF1 albino mouse at 50 mg/kg, ip after 2 hrs by rotarod test; assay type: toxicity, organism-based; conditions: in vivo; method in brief: as §1
Mus musculus [20] = assay: Anticonvulsant activity in CF1 albino mouse assessed as protection against maximal electroshock-induced seizure at 30 mg/kg, ip after 4 hrs; assay type: functional, organism-based; method in brief: as §2
Mus musculus [21] = assay: Anticonvulsant activity in CF1 albino mouse assessed as protection against subcutaneous pentetrazole-induced seizure at 30 mg/kg, ip after 0.5 hrs; assay type: functional, organism-based; method in brief: as §4
Mus musculus [22] = assay: Anticonvulsant activity in ip dosed CF1 albino mouse assessed as protection against subcutaneous pentetrazole-induced seizure after 0.25 hrs; assay type: functional; method in brief: as §4
Mus musculus [23] = assay: Anticonvulsant activity in ip dosed CF1 albino mouse assessed as protection against maximal electroshock-induced seizure after 0.25 hrs; assay type: functional; method in brief: as §2
Mus musculus [24] = assay: Protective index, ratio of TD50 for ip dosed CF1 albino mouse to ED50 for ip dosed CF1 albino mouse assessed as protection against maximal electroshock-induced seizure after 0.25 hrs; assay type: functional
Mus musculus [25] = assay: Neurotoxicity in CF1 albino mouse assessed as death at 300 mg/kg, ip after 0.5 hrs by rotarod test; assay type: toxicity, organism-based; conditions: in vivo; method in brief: as §5
Mus musculus [26] = assay: Neurotoxicity in CF1 albino mouse at 50 mg/kg, ip after 1 hr by rotarod test; assay type: toxicity, organism-based; conditions: in vivo; method in brief: as §1
Mus musculus [27] = assay: Anticonvulsant activity in CF1 albino mouse assessed as protection against 6 Hz-psychomotor-induced seizure at 50 mg/kg, ip after 0.5 hrs; assay type: functional, organism-based; method in brief: as §3
Mus musculus [28] = assay: Anticonvulsant activity in CF1 albino mouse assessed as protection against 6 Hz-psychomotor-induced seizure at 50 mg/kg, ip after 1 hr; assay type: functional, organism-based; method in brief: as §3
Mus musculus [29] = assay: Anticonvulsant activity in CF1 albino mouse assessed as protection against subcutaneous pentetrazole-induced seizure at 100 mg/kg, ip after 4 hrs; assay type: functional, organism-based; method in brief: as §4
Mus musculus [30] = assay: Anticonvulsant activity in CF1 albino mouse assessed as protection against subcutaneous pentetrazole-induced seizure at 100 mg/kg, ip after 0.5 hrs; assay type: functional, organism-based; method in brief: as §4
Mus musculus [31] = assay: Anticonvulsant activity in CF1 albino mouse assessed as protection against 6 Hz-psychomotor-induced seizure at 30 mg/kg, ip after 0.25 to 4 hrs; assay type: functional, organism-based; method in brief: as §3
Mus musculus [32] = assay: Neurotoxicity in CF1 albino mouse at 30 mg/kg, ip after 0.25 to 4 hrs by rotarod test; assay type: toxicity, organism-based; conditions: in vivo; method in brief: as §1

What does the source list for `Clc1ccc(OCCCCCCCN2CCCCCC2)cc1.O=C(O)C(=O)O`?
Activity (Mus musculus [1]): Non-toxic; Activity (Mus musculus [2]): Non-toxic; Activity (Mus musculus [3]): Active; Activity (Mus musculus [4]): Active; Activity (Mus musculus [5]): Non-toxic; Activity (Mus musculus [6]): Non-toxic; Activity (Mus musculus [7]): inactive; Activity (Mus musculus [8]): inactive; Activity (Mus musculus [9]): Non-toxic; Activity (Mus musculus [10]): Non-toxic; Activity (Mus musculus [11]): inactive; Activity (Mus musculus [12]): Non-toxic; Ki (Histamine H3 receptor): 203 nM; Activity (Mus musculus [13]): inactive; Activity (Mus musculus [14]): Toxic; Activity (Rattus norvegicus): 25%; Activity (Mus musculus [15]): Non-toxic; Activity (Mus musculus [16]): Active; Activity (Mus musculus [17]): inactive; Activity (Mus musculus [18]): inactive; Activity (Mus musculus [19]): Non-toxic; Activity (Mus musculus [20]): inactive; Activity (Mus musculus [21]): inactive

With `Nc1nnc(-c2cccc(Cl)c2Cl)c(N)n1` [LAMOTRIGINE] as the compound, how does the ED50 (Mus musculus [22]) read?
Its ED50 is > 40 mg/kg.

And the ED50 (Mus musculus [23])?
Its ED50 is 7.47 mg/kg.

And the “Ratio TD50/ED50” value (Mus musculus [24])?
Its value is 4.

Which results are given for `Clc1cccc(OCCCCCCN2CCCCC2)c1.O=C(O)C(=O)O`?
Activity (Mus musculus [1]): Non-toxic; Activity (Mus musculus [2]): Non-toxic; Activity (Mus musculus [3]): Active; Activity (Mus musculus [4]): Active; Activity (Mus musculus [5]): Non-toxic; Activity (Mus musculus [6]): Non-toxic; Activity (Mus musculus [7]): inactive; Activity (Mus musculus [8]): inactive; Activity (Mus musculus [9]): Non-toxic; Activity (Mus musculus [25]): Toxic; Activity (Mus musculus [26]): Non-toxic; Activity (Mus musculus [10]): Non-toxic; Activity (Mus musculus [27]): inactive; Activity (Mus musculus [11]): inactive; Activity (Mus musculus [12]): Non-toxic; Ki (Histamine H3 receptor): 255 nM; Activity (Mus musculus [28]): inactive; Activity (Mus musculus [13]): inactive; Activity (Mus musculus [14]): Toxic; Activity (Rattus norvegicus): 25%; Activity (Mus musculus [16]): Active; Activity (Mus musculus [29]): inactive; Activity (Mus musculus [18]): inactive; Activity (Mus musculus [30]): inactive; Activity (Mus musculus [19]): Non-toxic; Activity (Mus musculus [20]): inactive; Activity (Mus musculus [21]): inactive

How did the Activity (Mus musculus [2]) turn out when `Clc1cccc(OCCCCCCN2CCCCCC2)c1.O=C(O)C(=O)O` was run?
The Activity was “Non-toxic”.

What about the Activity (Mus musculus [4]) of the same compound?
Its Activity is “Active”.

And the Activity (Mus musculus [5])?
The Activity was “Non-toxic”.

And the Activity (Mus musculus [6])?
Its Activity is “Non-toxic”.

What about the Activity (Mus musculus [7]) of the same compound?
The Activity was “inactive”.

And the Activity (Mus musculus [8])?
Its Activity is “inactive”.

What about the Activity (Mus musculus [9]) of the same compound?
Its Activity is “Non-toxic”.

And the Activity (Mus musculus [25])?
Its Activity is “Toxic”.

And the Activity (Mus musculus [27])?
Its Activity is “inactive”.

And the Activity (Mus musculus [31])?
Its Activity is “inactive”.

What about the Activity (Mus musculus [11]) of the same compound?
The Activity was “inactive”.

What about the Activity (Mus musculus [12]) of the same compound?
The Activity was “Non-toxic”.

What about the Ki (Histamine H3 receptor) of the same compound?
The Ki was 293 nM.

What about the Activity (Mus musculus [28]) of the same compound?
Its Activity is “inactive”.

And the Activity (Mus musculus [32])?
Its Activity is “Non-toxic”.

What about the Activity (Mus musculus [13]) of the same compound?
The Activity was “inactive”.

What about the Activity (Mus musculus [14]) of the same compound?
Its Activity is “Toxic”.

What about the Activity (Mus musculus [16]) of the same compound?
The Activity was “Active”.

And the Activity (Mus musculus [17])?
The Activity was “inactive”.

And the Activity (Mus musculus [18])?
Its Activity is “inactive”.

What about the Activity (Mus musculus [30]) of the same compound?
The Activity was “inactive”.

What about the Activity (Mus musculus [20]) of the same compound?
The Activity was “inactive”.

And the Activity (Mus musculus [21])?
Its Activity is “inactive”.

Which ED50 (Mus musculus [22]) does the source give for `CCCC(CCC)C(=O)O` [VALPROIC ACID] here?
Its ED50 is 220 mg/kg.

Which ED50 (Mus musculus [22]) does the source give for `CCC1(c2ccccc2)C(=O)NC(=O)NC1=O` [PHENOBARBITAL] here?
Its ED50 is 13.2 mg/kg.

And the ED50 (Mus musculus [23])?
Its ED50 is 21.8 mg/kg.
